# Measurements taken from the RNAGym collection of RNA variant scans (doi:10.1038/nmeth.2970).
# B1: GFP aptamer (parent)
# chain: GCUUCUGGACUGCGAUGGGAGCACGAAACGUCGUGGCGCAAUUGGGUGGGGAAAGUCCUUAAAAGAGGGCCACCACAGAAGC
# B2: NELF-E aptamer (parent)
# chain: CCCAACGACUGCCGAGCGAGAUUACGCUUGAGCGCCCCACUGAGGAUGCCCACGGGCGAUUGGGGCACGG
# Variants of: B1
# Test: HiTS-RAP
# Conditions: with EGFP
# Outline: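 Aptamer DNA templates carrying a T7 promoter and ter site were sequenced on an Illumina GAIIx flowcell, then transcribed in situ by T7 RNA polymerase and halted by GST-Tus (30 minutes, 37°C). Clusters were imaged after 30-minute room-temperature equilibration with EGFP-mOrange at 0.04 nM to 625 nM in fivefold steps. Intensities were decay-corrected, normalised to sequencing intensity and averaged per sequence. Kd came from weighted Hill fits per lane, geometrically averaged over three lanes, with non-rising sequences set to 125 nM.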
row,Variant,Kd
1,C13U C74U,17.4 nM
2,C10A,3.61 nM
3,C13G,6.37 nM
4,C73A,8.52 nM
5,C73U,6.59 nM
6,A52G,12.3 nM
7,A9G,14.8 nM
8,A27G A79G,2.94 nM
9,C37A,5.05 nM
10,C10U G14A,6.22 nM
11,U3G,5.4 nM
12,U42C A77G,13.7 nM
13,C22U A27G,9.49 nM
14,G19A,48.3 nM
15,C13U C58U,0.942 nM
16,G30A C73U,0.856 nM
17,C71U,14.5 nM
18,U34A,30.6 nM
19,U34C,24.2 nM
20,C13U A27G,7.37 nM
21,G50U,12.3 nM
22,U34C A41G,2.74 nM
23,U31A,4.16 nM
24,G33A A79G,11.9 nM
25,G46A,18.7 nM

row,Variant,Kd
1,G46U,29.2 nM
2,G46C,58.8 nM
3,A23G U31C,3.06 nM
4,C10U C73U,5.31 nM
5,A26G A77G,3.88 nM
6,C10U A77G,36 nM
7,A41U,4.87 nM
8,A41G,5.96 nM
9,C32G,4.95 nM
10,C32A,3.24 nM
11,A27G C37U,3.28 nM
12,C58U C70U,4.84 nM
13,A28G A79G,3.44 nM
14,A75G A79G,6.58 nM
15,A28G U42C,6.79 nM
16,A20G A62G,13.1 nM
17,C10G A20G,4.36 nM
18,A20G A23G,1.51 nM
19,C58U C74U,5.94 nM
20,A23C,13.2 nM
21,A23G,5.87 nM
22,C10U C32U,6.54 nM
23,A40G C73U,4.47 nM
24,C13U U43C,8.72 nM
25,C5A,8.09 nM

row,Variant,Kd
1,G25C,7 nM
2,G25A,5 nM
3,G69A,≥ 125 nM
4,G69U,3.44 nM
5,C10U U34C,4.37 nM
6,U11G,3.81 nM
7,C74U,6.27 nM
8,C74A,28.9 nM
9,U59G,6.85 nM
10,U59A,10.1 nM
11,C13U A28G,3.77 nM
12,C39U,10.3 nM
13,U11C A28G,15.9 nM
14,A28G U60C,13.9 nM
15,A53U,118 nM
16,A27G C32U,3.03 nM
17,G36U,≥ 125 nM
18,G18C,≥ 125 nM
19,G18A,≥ 125 nM
20,U47C C58U,2.94 nM
21,C32U A79G,5.26 nM
22,G81C,14.1 nM
23,G81A,5.44 nM
24,U60C,16.6 nM
25,G65U,≥ 125 nM

row,Variant,Kd
1,U43C,4.76 nM
2,G68U,15.9 nM
3,G68C,55.4 nM
4,A54C,≥ 125 nM
5,A54G,65.4 nM
6,A75G A77G,6.48 nM
7,A26G,4.22 nM
8,A27G C73U,10.5 nM
9,G8U,5.56 nM
10,C58U,1.21 nM
11,G25A C32U,13.6 nM
12,C37U C73U,24 nM
13,A66G,11.2 nM
14,U42C U47C,19.6 nM
15,A15G A27G,5.3 nM
16,C58U C73U,0.976 nM
17,A72U,17.7 nM
18,A27G A40G,2.81 nM
19,A27G,4.28 nM
20,C32U C74U,11.9 nM
21,G35U,≥ 125 nM
22,G35A,≥ 125 nM
23,A77C,15.3 nM
24,A28G G68A,32.8 nM
25,C24U C37U,6.91 nM

row,Variant,Kd
1,A27G A75G,5.08 nM
2,A27G C74U,3.31 nM
3,A20G U31C,35.3 nM
4,G49U,11.1 nM
5,G49C,57.7 nM
6,C32U C70U,11.5 nM
7,U11C C73U,44.7 nM
8,C73U C74U,7.64 nM
9,A41G U47C,2.42 nM
10,G78U,6.2 nM
11,G51C,≥ 125 nM
12,A80G,3.57 nM
13,A80C,12.1 nM
14,A20C,≥ 125 nM
15,A27G U43C,4.45 nM
16,C22A,13.8 nM
17,C22U,9.58 nM
18,A27G G30A,2.45 nM
19,G44U,93.2 nM
20,A75C,26.6 nM
21,A26G A27G,2.12 nM
22,C13U A26G,2.37 nM
23,C13U C70U,2.02 nM

# Variants of: B2
# Test: HiTS-RAP
# Conditions: with NELF-E (Drosophila)
# Outline: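 Kd came from weighted Hill fits to the first binding curve, with intensities normalised to sequencing intensity and averaged per sequence, keeping only fits whose variance was below 1,000,000. That curve was imaged on an Illumina GAIIx flowcell, where sequenced aptamer DNA templates with a T7 promoter and ter site had been transcribed in situ by T7 RNA polymerase and halted by GST-Tus (30 minutes, 37°C). Before each image, clusters equilibrated for 30 minutes at room temperature with NELF-E-mOrange at 0.064 to 1000 nM in HEPES binding buffer.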
row,Variant,Kd
1,A39U A67U,55 nM
2,A39U A67G,27.3 nM
3,C51A,8.65 nM
4,C51U,6.66 nM
5,C51G,4.48 nM
6,G54A A59G,73.6 nM
7,U41G G55C,6.95 nM
8,U41G G55A,7.84 nM
9,U41G G55U,7.2 nM
10,U47A A67G,12 nM
11,U47A A67U,10.5 nM
12,A46C,9.89 nM
13,A46G,26.5 nM
14,A46U,63.2 nM
15,A46G G54A,129 nM
16,U47C,9.59 nM
17,U47G,6.05 nM
18,U47A,10.2 nM
19,U41G C49U,28 nM
20,G65U A67U,8.45 nM
21,U41G U60C,9.67 nM
22,A43G A67U,23.5 nM
23,G62U G64U,5.62 nM
24,U61G G62U,5.22 nM

row,Variant,Kd
1,A39G G54A,23.3 nM
2,U41G C53U,3.62 nM
3,G54C,10.6 nM
4,G54U,6.39 nM
5,G54A,11.8 nM
6,U41G G62A,19.9 nM
7,G55A A67U,11.2 nM
8,G44A,42.3 nM
9,G44U,7.32 nM
10,G44C,27.5 nM
11,A39G U61C,8.88 nM
12,U61C A67G,68.2 nM
13,U41G G54A,18.1 nM
14,U41G A43G,8.31 nM
15,U41G A43U,26.3 nM
16,C40U U41G,7.61 nM
17,U41G G65A,6.9 nM
18,U41G G65U,6 nM
19,G54A C66U,16.9 nM
20,A46U A59G,60.5 nM
21,A52U U61A,90.9 nM
22,G45U A46G,5.32 nM
23,A43G G44U,5.97 nM
24,C68A,5.29 nM

row,Variant,Kd
1,C68U,4.59 nM
2,C68G,4.57 nM
3,G58U,9.77 nM
4,G58A,9.31 nM
5,G58C,65.3 nM
6,U41G A52G,4.52 nM
7,U41G A52U,16.4 nM
8,G54A G55A,26.2 nM
9,U41G C51U,7.25 nM
10,U41G G63A,16.8 nM
11,U41G G63U,11.8 nM
12,U41C,68.9 nM
13,U41A,73.7 nM
14,U41G,5.16 nM
15,G48U C49G,5.14 nM
16,G65U,6.03 nM
17,G65C,14 nM
18,G65A,4.39 nM
19,C53U G64A,4.84 nM
20,G62U,7.51 nM
21,G62A,16.9 nM
22,G62C,48.2 nM
23,A43G A59G,69 nM
24,C57U A67G,4.59 nM

row,Variant,Kd
1,C40A,71.3 nM
2,C40U,56.6 nM
3,C40G,5.55 nM
4,A39G G63A,87.1 nM
5,A43U A67U,37.1 nM
6,G64A A67U,35.5 nM
7,G64A A67G,4.84 nM
8,A39U C66U,21.2 nM
9,A39U U61A,17.4 nM
10,U47G G48U,6.17 nM
11,G48A,9.57 nM
12,G48C,85.4 nM
13,G48U,5.99 nM
14,A39U G54A,39.3 nM
15,G65U C66G,4.98 nM
16,C38U U41G,7.77 nM
17,A43C,76 nM
18,A43U,67 nM
19,A43G,24.6 nM
20,U41G C66U,4.15 nM
21,C51U C66U,7.21 nM
22,U41A G62A,102 nM
23,C38U,7.54 nM
24,C38A,31.4 nM

row,Variant,Kd
1,C38G,5.24 nM
2,C66U,4.61 nM
3,C66A,4.61 nM
4,C66G,4.38 nM
5,A52U C66U,15.1 nM
6,U41G G64U,5.28 nM
7,U41G G64C,7.1 nM
8,U41G G64A,6.38 nM
9,A39U A52G,15.5 nM
10,G63U G65U,5.32 nM
11,G55A G65U,6.71 nM
12,U41G A46U,62.9 nM
13,U41G A46G,26.2 nM
14,A39G C57U,9.77 nM
15,G42C,44.2 nM
16,G42U,10.5 nM
17,G42A,49.4 nM
18,G70U,5.07 nM
19,G70C,4.44 nM
20,G70A,4.46 nM
21,A52U,15.4 nM
22,A52G,4.24 nM
23,A52C,5.64 nM
24,U41G G56A,5.81 nM

row,Variant,Kd
1,U41G G56U,5.56 nM
2,U41G U47G,7.59 nM
3,A52U G56A,99 nM
4,G64A G65U,5.13 nM
5,C53G G54U,4.24 nM
6,C51U A52G,7.06 nM
7,G45C,39.5 nM
8,G45A,47.8 nM
9,G45U,6.76 nM
10,G64U,7.29 nM
11,G64C,7.73 nM
12,G64A,7.74 nM
13,G69U,5.33 nM
14,G69A,4.82 nM
15,G69C,5.52 nM
16,U41G C50U,13.8 nM
17,A67C,4.99 nM
18,A67U,6.41 nM
19,A67G,5.33 nM
20,U41G A59G,35.1 nM
21,U41G A59U,31.7 nM
22,U41A A67U,59.4 nM
23,U41A C66U,85.7 nM
24,A39U U41G,30.7 nM

row,Variant,Kd
1,A39U U41A,109 nM
2,A59G G64A,44.7 nM
3,U61A A67U,49.7 nM
4,U61A A67G,27.4 nM
5,G58U A59G,5.09 nM
6,U41G U61A,34.9 nM
7,G64C G65U,5.12 nM
8,C37U,11.1 nM
9,C37G,5.85 nM
10,C37A,13.7 nM
11,A46U U47G,5.55 nM
12,C49G,9.21 nM
13,C49U,19.5 nM
14,C49A,20.6 nM
15,C37A U41G,15.9 nM
16,A39U G48A,49 nM
17,U41C G54A,103 nM
18,C57G,6.36 nM
19,C57U,5.5 nM
20,C57A,13.9 nM
21,C53G,5.16 nM
22,C53U,3.8 nM
23,C53A,4.92 nM
24,A59C,110 nM

row,Variant,Kd
1,A59G,47.9 nM
2,A59U,72.2 nM
3,A52G C53U,6.67 nM
4,U41G C57U,6.91 nM
5,U41G G45A,53.9 nM
6,U41G G45U,5.07 nM
7,U41A A52U,81 nM
8,C38U A39G,6.36 nM
9,G55U,6.36 nM
10,G55A,7.36 nM
11,G55C,7.14 nM
12,U41G G48A,7.62 nM
13,U41G G42A,23.5 nM
14,U41G G42U,5.09 nM
15,A39G U41G,6.74 nM
16,C37U U41G,16.1 nM
17,A52U G63U,42.2 nM
18,A52U G63A,50.8 nM
19,A39U C40G,5.95 nM
20,U47A G54A,15.1 nM
21,A43G U60C,20.1 nM
22,A46G A67G,36.2 nM
23,C50G,6.31 nM
24,C50U,12.2 nM

row,Variant,Kd
1,C50A,14.7 nM
2,U41G A67G,6.35 nM
3,U41G A67U,7 nM
4,G56U,5.3 nM
5,G56C,37.4 nM
6,G56A,10.3 nM
7,U61G,7.54 nM
8,U61C,63.7 nM
9,U61A,28.4 nM
10,A39G,8.97 nM
11,A39U,23.5 nM
12,A39C,20.5 nM
13,G63C,33.8 nM
14,G63A,12.8 nM
15,G63U,10.3 nM
16,U60A,9.5 nM
17,U60C,9.28 nM
18,U60G,5.2 nM
19,G54U G56U,5.48 nM
